Experimental data of several laboratories.
Target: Ribosomal protein S6 kinase beta-1 (RPS6KB1, Homo sapiens, UniProt P23443)

Structure (SMILES)	observed	mode	technique	tested at	quantity	value
C=CC(=O)N1CCC([C@@H]2CCNc3c(C(N)=O)c(-c4ccc(Oc5ccccc5)cc4)nn32)CC1	enzyme activity	inhibitor		1 µM	inhibition	1%
Cc1cc(O)c(-c2ccc([C@@H](C)CN(C)C)cc2)c2c1[nH]c(=O)c1sccc12	enzyme activity	inhibitor		0.1 µM	inhibition	-5.29%
CO[C@@H]1[C@H](N(C)C(=O)c2ccccc2)C[C@H]2O[C@]1(C)n1c3ccccc3c3c4c(c5c6ccccc6n2c5c31)C(=O)NC4	enzyme activity	inhibitor		1 µM	inhibition	36%
C[C@H]1CC[C@H](n2c3cnccc3c3cnc(Nc4ccc5c(n4)CCN(C(=O)CO)C5)nc32)CC1	cell-free assay			1 µM	remaining signal	78%
COc1ccc2oc(-c3ccc4nc(N)oc4c3)c/c(=N\c3ccccc3NC(=O)CCN)c2c1	binding			1 µM	remaining binding	98%
CCCCC(=O)Nc1ccc(-c2ccc3ncn(CCC)c(=O)c3c2)cn1	binding		competition with immobilised ligand	0.5 µM	remaining binding	98%
Cc1ccc(NC(=O)c2ccnc(C(F)(F)F)c2)cc1-c1cc(OCCO)nc(N2CCOCC2)c1	binding			1 µM	remaining binding	100%
CC(C)S(=O)(=O)c1ccc2nccc(Nc3ccc4sc(C5CCCC5)nc4c3)c2c1	enzyme activity	inhibitor		1 µM	activity vs control	110%
